Laboratory results taken from the array DNA melting data of Ke et al. (doi:10.1101/2024.01.08.574731).

Legend:
[1] = folding enthalpy; higher = less favourable; fluorescence melt of hairpins on a sequencing array, two-state fit; conditions: sodium 0.088 M
In short: (§1)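 Melting temperature and folding enthalpy were derived from bootstrapped two-state fits. The fitted temperatures were raised by 9.35 °C to agree with UV melts, and four replicates were combined by inverse variance. The underlying data were Cy3 fluorescence images of library hairpins, with annealed Cy3 and quencher oligos, on a sequenced MiSeq flow cell in 50 mM Na-HEPES pH 8.0, 25 mM NaCl, taken in 2.5 °C steps up to 60 °C, normalised to pre-quench Cy3 and to control constructs.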

[2] = melting temperature; fluorescence melt of hairpins on a sequencing array, two-state fit, raised by 9.35 °C to match UV melts; conditions: sodium 0.088 M
In short: as §1

| Sequence | folding enthalpy [1] | Tm [2] |
| --- | --- | --- |
| GGGGGGGGAAACCTCCCC ((((.((....)).)))) | -34 kcal/mol | 59.9 °C |
| GCAACGGGAAACCGTCGC ((.((((....)))).)) | -28.3 kcal/mol | 49.4 °C |
| GCCGACGGAAACGTCAGC ((.((((....)))).)) | -23.6 kcal/mol | 49.6 °C |
| GTAGGGCGAAAGCCATAC (((.(((....))).))) | -22.2 kcal/mol | 55.6 °C |
| GGGACCGAAAGGTTCCC ((((((....))).))) | -26.7 kcal/mol | 60.4 °C |
| CGCTACGGAAACGTGGCG (((.(((....))).))) | -40.1 kcal/mol | 59.5 °C |
| GCCCGGCGAAAGCGTGGC (((..((....))..))) | -20.2 kcal/mol | 57.9 °C |
| CGCGCGGAAACGCCCGCG ((((((....)))..))) | -29.7 kcal/mol | 54.7 °C |
| GCTATGCGAAAGCCAAGC (((..((....))..))) | -16.7 kcal/mol | 36.5 °C |
| GTCGGCGAAAGCCCCGAC ((((((....)))..))) | -15.6 kcal/mol | 41.8 °C |
| GCAAACGGAAACGTTTAC (.(((((....))))).) | -18.7 kcal/mol | 38.4 °C |
| CGGCATCGGAAACGACCG (((..(((....)))))) | -16.6 kcal/mol | 34.4 °C |
| GATCAGAGGCCTGATC ((((((....)))))) | -34.6 kcal/mol | 48.5 °C |
| GTAAGACCGAAAGGTTAC (((..(((....)))))) | -13.8 kcal/mol | 30.3 °C |
| GTGGTGGGAAACTACCAC (((((.(....).))))) | -43.4 kcal/mol | 52.6 °C |
| GCATATGGAAACACATGC ((((.((....)).)))) | -26.8 kcal/mol | 35.8 °C |
| GATCCCGCTGGGATC ((((((...)))))) | -37.4 kcal/mol | 63.2 °C |
| GCTCATGAAAATGAGC ((((((....)))))) | -38.5 kcal/mol | 63.6 °C |
| GTCTGCGAAAGCACAGAC ((((((....)))..))) | -18.6 kcal/mol | 46.3 °C |
| GTTGAACGAAAGTTAAC (((.(((....)))))) | -12.3 kcal/mol | 30 °C |
| GATACCCGAAAGGGCATC (((.(((....))).))) | -18.8 kcal/mol | 49.5 °C |
| GTACAGGGAAACTTGTAC (((((.(....).))))) | -30.4 kcal/mol | 39.8 °C |
| GATCATCATGATGATC ((((((....)))))) | -38 kcal/mol | 53.8 °C |

| Sequence | folding enthalpy [1] | Tm [2] |
| --- | --- | --- |
| GTAGGTGGAAACACTTAC (((.(((....))).))) | -28.4 kcal/mol | 39.5 °C |
| CTACAGAAATGTAG (((((....))))) | -13.3 kcal/mol | 36.5 °C |
| GATCATGGGTATGATC ((((((....)))))) | -34.6 kcal/mol | 46.7 °C |
| GCTATGGGAAACTATAGC (((((.(....).))))) | -33.3 kcal/mol | 43.7 °C |
| GAGGTGGGAAACCGCCTC ((((.((....)).)))) | -46.9 kcal/mol | 57.1 °C |
| GGATGCCCGAAAGGGTCC (((..(((....)))))) | -11 kcal/mol | 33.2 °C |
| GCGTAAGAACGC ((((....)))) | -15.8 kcal/mol | 49.5 °C |
| CGAGACGGAAACGTATCG (((.(((....))).))) | -34.6 kcal/mol | 52.1 °C |
| GTTCACTCGAAAGAGAAC (((..(((....)))))) | -9.99 kcal/mol | 27.8 °C |
| GATCATTCGATGATC ((((((...)))))) | -35.8 kcal/mol | 47.2 °C |
| GCCTGCGAAAGCAACGGC ((((((....)))..))) | -23.6 kcal/mol | 52.8 °C |
| GTGTCACGAAAGTGCAC (((.(((....)))))) | -26 kcal/mol | 53.5 °C |
| GTCATCGCGAAAGCGGAC (((..(((....)))))) | -11.1 kcal/mol | 39.9 °C |
| GATCTTGTCAAAGATC ((((((....)))))) | -41.9 kcal/mol | 54.8 °C |
| GGTTATCGAAAGATACC (((.(((....)))))) | -25 kcal/mol | 43.1 °C |
| GATCCTGAATAGGATC ((((((....)))))) | -39.2 kcal/mol | 59 °C |
| GTTGCAGGAAACTGCGAC ((.((((....)))).)) | -28 kcal/mol | 53.9 °C |
| GATCGGGACCCCGATC ((((((....)))))) | -39.4 kcal/mol | 62.4 °C |
| GTTCTGGGAAACCAGAAC (((((((....))))))) | -42.9 kcal/mol | 60.5 °C |
| GGTACAGCGAAAGCTACC (((..(((....)))))) | -16.4 kcal/mol | 38.1 °C |
| GAGTGCGAAAGCATGCTC ((((((....)))..))) | -15 kcal/mol | 43.4 °C |
| GTATACGAAAGTACGTAC ((((((....)))..))) | -14 kcal/mol | 26.7 °C |
| GCATAAACGAAAGTTTGC (((..(((....)))))) | -18.5 kcal/mol | 37.4 °C |

| Sequence | folding enthalpy [1] | Tm [2] |
| --- | --- | --- |
| GATCAAGATGTTGATC ((((((....)))))) | -28 kcal/mol | 43.5 °C |
| GCCTCCGAAAGGAACGGC ((((((....)))..))) | -25.3 kcal/mol | 46.9 °C |
| GGCCCACGAAAGTGGCC (((.(((....)))))) | -17.8 kcal/mol | 65.4 °C |
| GATGCAGGAAACTGTATC (((.(((....))).))) | -33.5 kcal/mol | 44.9 °C |
| GGTAGCGAAAGCTCCACC ((((((....)))..))) | -13.2 kcal/mol | 38.8 °C |
| GCGCTGCGAAAGCTCCGC (((..((....))..))) | -20.5 kcal/mol | 49.4 °C |
| GAGGTACGAAAGTAGCTC (((.(((....))).))) | -44.4 kcal/mol | 57.9 °C |
| CGTGACGGAAACGTTACG (((.(((....))).))) | -29.3 kcal/mol | 52.2 °C |
| GATCTGTATACAGATC ((((((....)))))) | -40.8 kcal/mol | 54.3 °C |
| GAATGCGAAAGCAACTTC ((((((....)))..))) | -13 kcal/mol | 36 °C |
| GATCACCGCAGTGATC ((((((....)))))) | -40 kcal/mol | 59 °C |
| GCCGTGCGAAAGCATAGC ((..(((....)))..)) | -13.6 kcal/mol | 43.3 °C |
| GGTCAGGGAAACTTGACC (((((.(....).))))) | -37.9 kcal/mol | 49.5 °C |
| GAACGCGAAAGCGCTTTC ((((((....)))..))) | -8.13 kcal/mol | 29.7 °C |
| GATCAGCACGCTGATC ((((((....)))))) | -42.1 kcal/mol | 62.3 °C |
| GTAGTCGAAAGACGTAC ((((((....))).))) | -19.1 kcal/mol | 47.6 °C |
| GAGATAACGAAAGTTCTC (((..(((....)))))) | -20.8 kcal/mol | 30.7 °C |
| CGATGCGGAAACGCGTCG (((.(((....))).))) | -47.4 kcal/mol | 62.1 °C |
| GTTGCTGCGAAAGCAAAC (((..(((....)))))) | -14.3 kcal/mol | 37.8 °C |
| GGAGGCGAAAGCCCGTCC ((((((....)))..))) | -8.99 kcal/mol | 39.7 °C |
| GAATAACGAAAGTTTTTC (((.(((....))).))) | -28.6 kcal/mol | 32 °C |
| GTTTGCGAAAGCATAAC ((((((....))).))) | -17.3 kcal/mol | 43 °C |
| GCATAAGGAAACTTACGC ((.((((....)))).)) | -21.7 kcal/mol | 31.6 °C |

| Sequence | folding enthalpy [1] | Tm [2] |
| --- | --- | --- |
| GAGCTGCGAAAGCAACTC (((.(((....))).))) | -31.8 kcal/mol | 51.2 °C |
| GATCCACTCTGGATC ((((((...)))))) | -36.5 kcal/mol | 52.4 °C |
| GTGTATGGAAACATGCAC (((.(((....))).))) | -33.9 kcal/mol | 48.9 °C |
| GGGGAAGGAAACCTCCCC (((((.(....).))))) | -43.9 kcal/mol | 47.8 °C |
| GCCTCTACGAAAGTAGGC (((..(((....)))))) | -12.2 kcal/mol | 47.9 °C |
| GAGGTACGAAAGTATCTC (((.(((....))).))) | -32.3 kcal/mol | 50.5 °C |
| GCAATCGGAAACAATTGC (((((.(....).))))) | -27.9 kcal/mol | 38 °C |
| GATGAGCGAAAGCTGATC (((.(((....))).))) | -22.1 kcal/mol | 45.9 °C |
| GTATATGGAAACATATGC (.(((((....))))).) | -25 kcal/mol | 36.5 °C |
| GCCAGGGGAAACCTTGGC ((((.((....)).)))) | -43.9 kcal/mol | 53.4 °C |
| GATGCGCGAAAGCGGATC (((.(((....))).))) | -30.6 kcal/mol | 64.5 °C |
| GCTGTGCGAAAGCGCTGC ((.(.((....)).).)) | -25.6 kcal/mol | 60.1 °C |
| GGGCAAGGAAACTTACCC (((.(((....))).))) | -29.2 kcal/mol | 38.9 °C |
| CGATTCGGAAACGACTCG (((.(((....))).))) | -37.8 kcal/mol | 42.6 °C |
| GGAATTCGAAAGAATCC (((.(((....)))))) | -20.9 kcal/mol | 39 °C |
| GAACAGCGAAAGCTATTC (((.(((....))).))) | -15.6 kcal/mol | 34.7 °C |
| GGACTGGCGAAAGCCTCC (((..(((....)))))) | -9.14 kcal/mol | 31.6 °C |
| GCCAGCGAAAGCTCGGC ((((((....))).))) | -28.4 kcal/mol | 60.8 °C |
| GCGATTCCTCGC ((((....)))) | -22.4 kcal/mol | 49.5 °C |
| GGCTAACGAAAGTTGGCC (((.(((....))).))) | -44.2 kcal/mol | 60.1 °C |
| GACCATCCGAAAGGAGTC (((..(((....)))))) | -14.4 kcal/mol | 26.4 °C |
| GCACACGCGAAAGCGTGC (((..(((....)))))) | -5.12 kcal/mol | 45 °C |
| GACTCCGAAAGGAGCGTC ((((((....)))..))) | -13.4 kcal/mol | 49.9 °C |
